Results on 1 compound are retold here after ChEMBL document CHEMBL4024790 (J Med Chem, 2018).

Calls of active or inactive are those of the source. The rule behind the calls is not given here.

Data set [1] is described as follows: Volume of distribution at steady state in beagle dog at 0.3 mg/kg, iv by LC-MS/MS analysis. It is filed as ADME, organism-based, Canis lupus familiaris. The following applies: in vivo, read-out: Vdss. In a few lines: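 Beagle dogs got a single IV dose as a solution in 20% (w/v) sulfobutyl ether β-cyclodextrin with hydrochloric acid, at 0.4 mL/kg. Blood was drawn into K3EDTA via carotid artery cannula at set times from 2 min to 24 h. Plasma was acetonitrile-precipitated with internal standard and measured by LC-MS/MS with positive electrospray, standard curve 0.61 to 1250 ng/mL.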

For the next data set, the system named is Brain. In words: Drug uptake in rat brain at 5 to 250 mg/kg/day, po up to 15 days by microscopic method. It is filed as ADME, organism-based. The note with it: in vivo, 360 h. In a few lines:
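Exploratory rat toxicity study, oral dosing at 5, 50 and 250 mg/kg/day for up to 15 days, with microscopic examination of heart and vasculature and measurement of plasma and brain exposure.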

Data set [2] concerns Rattus norvegicus. Briefly: Reversal of MK-801-induced disruption of low frequency cortical delta oscillation in Sprague-Dawley rat brain at 0.03 mg/kg, iv in early time point measured up to 55 mins by electrophysiology method. It is filed as functional, organism-based.
Data set [3] is filed under the species Mus musculus. Briefly: Increase in cGMP level in CD-1 mouse brain cortex assessed as unbound brain concentration required to show the effect by immunoassay. Format: functional. In a few lines: (§1)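 CD-1 mice dosed SC (solution in 20% SBE-β-CD with 2 molar equivalents 1N HCl, 1 mL/kg); euthanized by focused microwave irradiation of brain; cortex, striatum, hippocampus homogenized in 0.5 N HCl, centrifuged; cyclic nucleotides in supernatant by enzyme immunoassay. Unbound brain exposure from satellite animals; dose-response and time-course data combined with linear model; one-way ANOVA with Fisher's PLSD.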

Data set [4] can be described thus: Cmax in beagle dog at 5 mg/kg, po administered via gavage by LC-MS/MS analysis. Format: ADME, organism-based, Canis lupus familiaris. Set-up: dose 5 mg/kg, route oral. The note with it: in vivo.
For data set [5], the system named is Rattus norvegicus. In words: Reversal of ketamine-induced working memory deficit in Long Evans rat at 0.032 to 0.32 mg/kg, sc by radial arm maze assay.
In data set [6] the test system is Rattus norvegicus. Briefly: Antipsychotic activity in Long Evans rat at 0.32 to 3.2 mg/kg, sc by conditioned avoidance responding assay. Format: functional, organism-based. Put shortly:
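Rats dosed SC at 0.32, 1.0 and 3.2 mg/kg; conditioned avoidance responding also run in combination with risperidone 0.032 mg/kg.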

The species entered for data set [7] is Mus musculus. Briefly: Effect on cAMP level in CD-1 mouse brain striatum by immunoassay. Format: functional. In a few lines:
as §1

The subject of data set [8] is Rattus norvegicus. In words: Reversal of ketamine-induced working memory deficit in Long Evans rat assessed as unbound brain concentration required to show effect at 0.32 mg/kg, sc by radial arm maze assay. Format: functional, organism-based. Put shortly:
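Rats trained in a radial arm maze working-memory task, with deficit induced by ketamine. Compound dosed sc; errors compared with vehicle + ketamine. N = 20–23 per group, Hochberg test. Cbu at the tested doses estimated from satellite pharmacokinetic animals.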

For data set [9], the species on record is Canis familiaris. Briefly: Toxicity in dog assessed as effect on vasculature up to 1 month by microscopic method. Further details: species or system Canis lupus familiaris. The note with it: in vivo.
Data set [10] deals with Rattus norvegicus. In words: Reversal of MK-801-induced disruption of low frequency cortical delta oscillation in Sprague-Dawley rat brain at 0.1 mg/kg, iv up to 55 mins by electrophysiology method. Format: functional, organism-based.
The next data set deals with Liver. In words: Drug metabolism in rat liver microsomes assessed as 3-(7-methyl-5-(1-methyl-5-(5-(trifluoromethyl)pyridin-2-yl)-1H-pyrazol-4-yl)imidazo[1,5-f][1,2,4]triazin-4-ylamino)propanoic acid formation at 1 to 50 uM after 1 hr by LC-MS/MS analysis. It is filed as ADME, microsome. In a few lines:
(§2)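 Rat, dog or human liver microsomes or hepatocytes (P450 0.35–0.5 µM final) incubated with compound at 1, 10 or 50 µM in 100 mM phosphate buffer with 1 mM NADP regenerating system, 37°C for 1 h; quenched with 4 volumes acetonitrile, centrifuged, supernatant evaporated, reconstituted in 5% aqueous acetonitrile and analysed by reversed-phase LC.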

Data set [11] in a line: Terminal half life in Wistar Han rat at 5 mg/kg, po administered via gavage by LC-MS/MS analysis. It is filed as ADME, organism-based. The following applies: in vivo, read-out: beta t1/2 (converted).
The nature of data set [12]: Volume of distribution at steady state in Wistar Han rat at 1 mg/kg, iv by LC-MS/MS analysis. It is filed as ADME, organism-based. The following applies: in vivo, read-out: Vdss. In a few lines: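 Male Wistar-Han rats got a single IV dose as a solution in 20% (w/v) sulfobutyl ether β-cyclodextrin with hydrochloric acid, at 1 mL/kg. Blood was drawn into K2EDTA via carotid artery cannula at set times from 2 min to 24 h. Plasma was protein-precipitated with acetonitrile plus internal standard and quantified by LC-MS/MS with positive electrospray, standard curve 0.61 to 625 ng/mL.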

The next data set deals with Cytochrome P450 2C19 (Homo sapiens, UniProt P33261). Briefly: Inhibition of recombinant human CYP2C19. It is filed as ADME. The following applies: recombinant enzyme.
The subject of data set [13] is Canis familiaris. Briefly: Toxicity in dog up to 30 mg/kg, po administered as single dose by microscopic method. The note with it: in vivo. Format: organism-based, Canis lupus familiaris.
In data set [14] the test system is Rattus norvegicus. Briefly: Toxicity in rat assessed as effect on vasculature at 5 to 250 mg/kg/day, po up to 15 days by microscopic method. The following applies: in vivo, 360 h. It is filed as organism-based.
The nature of data set [15]: Passive permeability in RRCK cells. Format: ADME, cell-based, Canis lupus familiaris, MDCKII-LE. The note with it: dog, MDCK; read-out: permeability.
Data set [16] is described as follows: Cmax in Wistar Han rat at 1 mg/kg, iv by LC-MS/MS analysis. Format: ADME, organism-based. Set-up: dose 1 mg/kg, route intravenous. The note with it: in vivo. In a few lines:
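Male Wistar-Han rats given single 1 mg/kg IV; beagle dogs 0.3 mg/kg IV; solution in 20% (w/v) sulfobutyl ether β-cyclodextrin with hydrochloric acid, 1 mL/kg (rat) or 0.4 mL/kg (dog). Blood via carotid artery cannula between 2 min and 24 h into EDTA tubes; plasma analysed by LC-MS/MS with positive electrospray.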

For data set [17], the species on record is Mus musculus. Briefly: Increase in cGMP level in CD-1 mouse brain hippocampus assessed per nM of unbound brain concentration by immunoassay. It is filed as functional. In a few lines:
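CD-1 mice given compound; brains fixed by focused microwave irradiation, and cortex, striatum and hippocampus dissected and homogenized in 0.5 N HCl, then centrifuged. cGMP in the supernatant measured by enzyme immunoassay. Unbound brain concentration taken from satellite animals. Dose-response and time-course data combined, and a linear Cbu–cGMP model fitted. The Cbu E50 is the projected Cbu giving a 50% rise in cGMP. Statistics by one-way ANOVA with Fisher's PLSD, p<0.05.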

A short description of data set [18]: Ratio of unbound brain concentration to unbound plasma concentration in iv or sc dosed Wistar Han rat. Format: ADME, organism-based. The following applies: brain and plasma, read-out: K(p,uu,brain). In a few lines:
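Compound given sc to mice, iv and/or sc to rats, po to dogs and sc to monkeys; sc doses as a solution in 20% SBE-BCD + 2 molar equiv 1N HCl. Plasma, whole brain and CSF taken at matched times from 2 min to 24 h and quantified by LC-MS/MS. Fraction unbound in plasma and brain homogenate (diluted 4-fold, dilution factor 5 applied) by 6 h equilibrium dialysis against phosphate buffer at 37°C.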

Data set [19] can be described thus: Drug metabolism in rat hepatocytes assessed as 3-(7-methyl-5-(1-methyl-5-(5-(trifluoromethyl)pyridin-2-yl)-1H-pyrazol-4-yl)imidazo[1,5-f][1,2,4]triazin-4-ylamino)propanoic acid formation at 1 to 50 uM after 1 hr by LC-MS/MS analysis. Format: ADME, cell-based, Hepatocyte. In a few lines:
as §2

Sequence of Cytochrome P450 2C19 (P33261 whole entry): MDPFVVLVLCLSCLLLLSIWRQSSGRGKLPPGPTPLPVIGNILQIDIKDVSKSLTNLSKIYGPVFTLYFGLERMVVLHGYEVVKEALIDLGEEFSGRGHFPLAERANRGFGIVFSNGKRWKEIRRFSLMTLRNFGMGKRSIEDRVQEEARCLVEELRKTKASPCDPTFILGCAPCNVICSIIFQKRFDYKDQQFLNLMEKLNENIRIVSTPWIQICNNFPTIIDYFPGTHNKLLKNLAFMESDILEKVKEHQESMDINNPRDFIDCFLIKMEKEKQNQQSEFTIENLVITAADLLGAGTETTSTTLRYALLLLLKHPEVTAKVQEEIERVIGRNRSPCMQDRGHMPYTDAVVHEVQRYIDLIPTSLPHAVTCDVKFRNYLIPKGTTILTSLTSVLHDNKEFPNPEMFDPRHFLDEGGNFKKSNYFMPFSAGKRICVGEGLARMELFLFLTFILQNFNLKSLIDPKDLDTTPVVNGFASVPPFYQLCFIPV

On to `Cc1nc(-c2cnn(C)c2-c2ccc(C(F)(F)F)cn2)c2c(N3CCC3)ncnn12` [PF-05180999], for which the Vd worked out at 2.89 L/kg in [1] and 3.94 L/kg in [12]. Further, in the data set with Brain, the Drug uptake result is recorded as “Active”. The result in the data set with Rattus norvegicus [2], with Rattus norvegicus [5] and in the data set with Rattus norvegicus [10] was Active. Moreover, the fEC50 in the data set listed under Mus musculus [3] was 79.4 nM. For the same compound, the results for the Cmax in [4] and in [16] were 1770 ng/mL and 1020 ng/mL, respectively. In addition, the outcome in the data set with Rattus norvegicus [6] and in the data set listed under Mus musculus [7] was inactive. Moreover, the Drug uptake(free) in the data set on Rattus norvegicus [8] was determined as 12.5 nM. Besides, the Activity entry in the data set filed under Canis familiaris [9] is listed as “Non-Toxic”; in the data set with Canis familiaris [13] it was “Non-Toxic”; in the data set on Rattus norvegicus [14], “Non-Toxic”; in the data set listed under Mus musculus [17] it was 0.43%. The Drug metabolism entry (in the data set on Liver; in data set [19]) was “Metabolite_Detected” each time. Besides, the half-life in data set [11] is 1.4 h. For the same compound, the “inhibition (INH)” value at Cytochrome P450 2C19 is “Not Active”. For the same compound, in data set [15], the Papp was found to be 26 ×10⁻⁶ cm/s. Further, the Kp uu in data set [18] was found to be 0.71.
